Key:
[1] = biological target: T1, ATP-dependent translocase ABCB1 (Homo sapiens, UniProt P08183); assay: Inhibition of MDR1 (unknown origin) expressed in MDCK cells assessed as decrease in calcein-AM transport after 30 mins by fluorescence assay; assay type: cell-based
How it was run: (§1)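 MDCK-MDR1 or MDCK-MRP1 cells (50,000/well) grown to confluence overnight. Compounds in medium preincubated 30 min at 37 °C, then calcein-AM (2.5 μM final, in PBS) added for 30 min. Three ice-cold PBS washes; fluorescence read at ex 485/em 535 nm. Increase over untreated basal fluorescence fitted against log[dose] for EC50. Mean of three independent experiments, duplicate samples.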

[2] = biological target: T1, ATP-dependent translocase ABCB1; assay: Activation of MDR1 (unknown origin) ATPase activity expressed in MDCK cells assessed as decrease in ATP level after 2 hrs by ATPlite assay; assay type: cell-based
How it was run: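 MDCK-MDR1 cells seeded at 2x10⁴/well, grown overnight at 37 °C, 5% CO₂, then exposed to test compounds in complete medium at varying concentrations for 2 h. Cells lysed, luciferase substrate added, 10 min dark adaptation, luminescence read as cellular ATP level. Mean of three independent experiments, duplicate samples.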

[3] = biological target: Multidrug resistance-associated protein 1 (Homo sapiens, UniProt P33527); assay: Inhibition of MRP1 (unknown origin) expressed in MDCK cells assessed as decrease in calcein-AM transport at 10^-4 M after 30 mins by fluorescence assay; assay type: cell-based; details: 0.5 h, 100 µM; how it was run: as §1
[4] = biological target: P-gp (ABCB1) (Homo sapiens, UniProt P08183); assay: Substrate activity at p-gp in human Caco2 cells assessed as ratio of apparent permeability across basolateral to apical over apical to basolateral side at 100 uM after 120 mins by UV-Vis spectroscopy; assay type: ADME, cell-based; details: Caco-2
How it was run: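 Caco-2 monolayers cultured 21 days, with TEER checked before and after the experiment. Compounds at 100 μM in HBSS pH 7.4, applied apical or basolateral, 120 min at 37 °C after 30 min buffer preincubation. Acceptor concentration measured by UV–vis. Papp = [VA/(area×time)]×([drug]acceptor/[drug]initial), area 0.11 cm², 7200 s. Two independent experiments.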

[5] = test system: MDCK; assay: Cytotoxicity against MDCK cells expressing MDR1 assessed as inhibition of cell proliferation at 1 uM after 24 hrs by MTT assay; assay type: ADME, cell-based, Canis lupus familiaris; details: dog
How it was run: (§2)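 MTT growth assay. 30000 cells/well seeded on day 1; drugs added on day 2 over 0.1–100 μM, with solvent (ethanol, DMSO) controls. After 24 or 48 h, MTT 0.5 mg/mL for 3 h at 37 °C. Formazan dissolved in DMSO, absorbance read at 570 and 630 nm.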

[6] = biological target: T2, Broad substrate specificity ATP-binding cassette transporter ABCG2 (Homo sapiens, UniProt Q9UNQ0); assay: Inhibition of BCRP (unknown origin)
T2 sequence (Q9UNQ0 whole entry): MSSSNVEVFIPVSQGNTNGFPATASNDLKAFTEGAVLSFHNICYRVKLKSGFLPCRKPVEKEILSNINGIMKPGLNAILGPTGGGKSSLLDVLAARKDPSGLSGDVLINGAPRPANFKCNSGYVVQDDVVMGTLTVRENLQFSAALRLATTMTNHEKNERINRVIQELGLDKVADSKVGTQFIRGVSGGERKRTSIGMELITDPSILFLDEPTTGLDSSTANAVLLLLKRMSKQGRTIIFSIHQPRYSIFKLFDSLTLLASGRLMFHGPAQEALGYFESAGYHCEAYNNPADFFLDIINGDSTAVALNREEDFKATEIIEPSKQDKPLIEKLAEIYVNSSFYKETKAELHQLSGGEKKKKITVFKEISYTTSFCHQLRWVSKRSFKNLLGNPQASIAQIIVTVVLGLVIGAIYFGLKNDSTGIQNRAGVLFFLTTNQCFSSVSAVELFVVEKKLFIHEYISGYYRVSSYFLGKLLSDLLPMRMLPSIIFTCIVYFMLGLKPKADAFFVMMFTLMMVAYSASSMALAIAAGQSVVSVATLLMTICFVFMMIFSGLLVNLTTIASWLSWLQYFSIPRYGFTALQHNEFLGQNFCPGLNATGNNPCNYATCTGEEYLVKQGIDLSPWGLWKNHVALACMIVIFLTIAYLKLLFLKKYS

[7] = test system: MCF7; assay: Cytotoxicity against human MCF7 cells assessed as inhibition of cell proliferation at 0.1 uM after 24 hrs by MTT assay; assay type: cell-based; details: mcf7, 24 h; how it was run: as §2
[8] = test system: MDCK; assay: Cytotoxicity against MDCK cells expressing MDR1 assessed as inhibition of cell proliferation at 0.1 uM after 48 hrs by MTT assay; assay type: ADME, cell-based, Canis lupus familiaris; details: dog; how it was run: as §2

Chain of Multidrug resistance-associated protein 1 (P33527 whole entry): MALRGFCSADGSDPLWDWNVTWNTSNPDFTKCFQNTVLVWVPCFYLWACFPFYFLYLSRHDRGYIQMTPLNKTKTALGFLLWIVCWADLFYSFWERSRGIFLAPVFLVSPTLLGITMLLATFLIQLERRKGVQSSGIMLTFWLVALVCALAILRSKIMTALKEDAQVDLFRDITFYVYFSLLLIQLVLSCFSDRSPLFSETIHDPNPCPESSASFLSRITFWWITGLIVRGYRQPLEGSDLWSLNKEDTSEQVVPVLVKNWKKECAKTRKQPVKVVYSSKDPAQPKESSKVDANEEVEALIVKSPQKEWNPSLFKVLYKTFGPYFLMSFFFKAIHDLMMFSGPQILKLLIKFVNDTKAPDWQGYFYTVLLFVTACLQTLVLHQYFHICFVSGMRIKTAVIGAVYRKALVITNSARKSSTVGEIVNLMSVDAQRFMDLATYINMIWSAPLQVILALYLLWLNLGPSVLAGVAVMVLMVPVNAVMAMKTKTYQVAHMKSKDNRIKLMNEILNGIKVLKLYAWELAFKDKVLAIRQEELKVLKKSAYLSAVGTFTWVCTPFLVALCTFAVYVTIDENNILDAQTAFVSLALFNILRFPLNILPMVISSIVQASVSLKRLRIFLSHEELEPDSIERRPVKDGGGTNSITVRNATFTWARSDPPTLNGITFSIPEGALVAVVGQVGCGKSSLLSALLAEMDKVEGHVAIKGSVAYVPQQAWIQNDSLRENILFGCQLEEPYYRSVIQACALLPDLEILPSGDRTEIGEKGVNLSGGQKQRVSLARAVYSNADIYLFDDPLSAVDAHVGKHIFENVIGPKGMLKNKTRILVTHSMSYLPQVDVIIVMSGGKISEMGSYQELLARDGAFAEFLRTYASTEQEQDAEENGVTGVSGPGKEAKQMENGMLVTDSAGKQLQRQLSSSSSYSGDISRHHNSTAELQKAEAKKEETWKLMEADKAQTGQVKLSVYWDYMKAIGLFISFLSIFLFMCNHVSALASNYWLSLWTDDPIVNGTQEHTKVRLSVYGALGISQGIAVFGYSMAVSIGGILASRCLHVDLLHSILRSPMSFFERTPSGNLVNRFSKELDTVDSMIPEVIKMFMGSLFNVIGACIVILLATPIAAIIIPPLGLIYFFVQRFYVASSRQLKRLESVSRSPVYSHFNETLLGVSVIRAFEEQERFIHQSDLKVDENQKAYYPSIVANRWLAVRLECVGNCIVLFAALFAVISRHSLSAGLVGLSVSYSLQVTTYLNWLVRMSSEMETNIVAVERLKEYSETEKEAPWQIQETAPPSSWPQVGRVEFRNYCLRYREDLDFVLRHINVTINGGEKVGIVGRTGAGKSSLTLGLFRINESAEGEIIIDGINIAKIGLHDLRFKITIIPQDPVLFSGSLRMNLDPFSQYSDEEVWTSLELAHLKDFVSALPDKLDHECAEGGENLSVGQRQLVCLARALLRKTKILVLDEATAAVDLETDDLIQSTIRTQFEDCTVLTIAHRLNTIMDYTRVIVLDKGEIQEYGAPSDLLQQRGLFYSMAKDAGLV
T1 sequence (P08183 whole entry): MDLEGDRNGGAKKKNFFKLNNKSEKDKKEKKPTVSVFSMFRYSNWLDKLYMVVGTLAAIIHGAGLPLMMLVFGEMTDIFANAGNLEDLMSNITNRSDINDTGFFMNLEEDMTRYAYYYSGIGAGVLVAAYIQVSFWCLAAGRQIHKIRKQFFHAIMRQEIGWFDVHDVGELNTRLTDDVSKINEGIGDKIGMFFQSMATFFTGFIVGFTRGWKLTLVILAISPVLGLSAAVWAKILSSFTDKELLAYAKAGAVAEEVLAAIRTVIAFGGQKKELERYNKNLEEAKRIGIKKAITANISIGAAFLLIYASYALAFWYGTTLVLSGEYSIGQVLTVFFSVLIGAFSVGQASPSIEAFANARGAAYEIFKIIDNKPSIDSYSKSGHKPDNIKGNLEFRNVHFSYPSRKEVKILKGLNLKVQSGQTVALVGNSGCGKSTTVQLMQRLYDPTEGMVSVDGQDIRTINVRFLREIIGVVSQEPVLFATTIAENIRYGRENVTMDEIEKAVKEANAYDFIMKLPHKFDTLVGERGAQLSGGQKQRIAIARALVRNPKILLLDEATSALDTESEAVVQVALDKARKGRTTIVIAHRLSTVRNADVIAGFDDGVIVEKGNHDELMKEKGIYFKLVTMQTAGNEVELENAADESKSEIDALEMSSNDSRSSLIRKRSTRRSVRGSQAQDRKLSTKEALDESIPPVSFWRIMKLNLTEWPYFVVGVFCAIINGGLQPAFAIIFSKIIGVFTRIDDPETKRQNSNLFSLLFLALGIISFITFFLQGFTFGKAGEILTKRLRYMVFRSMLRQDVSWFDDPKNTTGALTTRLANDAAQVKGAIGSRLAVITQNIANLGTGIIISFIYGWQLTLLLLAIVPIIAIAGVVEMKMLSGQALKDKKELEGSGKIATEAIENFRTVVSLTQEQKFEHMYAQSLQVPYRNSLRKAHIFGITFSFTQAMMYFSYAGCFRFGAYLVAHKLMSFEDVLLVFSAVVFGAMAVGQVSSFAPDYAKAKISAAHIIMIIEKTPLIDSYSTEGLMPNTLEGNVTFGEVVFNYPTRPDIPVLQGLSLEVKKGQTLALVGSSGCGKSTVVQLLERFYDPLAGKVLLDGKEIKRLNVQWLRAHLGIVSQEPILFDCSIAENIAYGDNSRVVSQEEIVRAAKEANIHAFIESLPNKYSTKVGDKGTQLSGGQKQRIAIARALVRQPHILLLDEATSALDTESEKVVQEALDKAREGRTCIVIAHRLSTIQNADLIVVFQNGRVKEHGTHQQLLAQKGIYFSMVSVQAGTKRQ
Chain of P-gp (ABCB1) (P08183 whole entry): as above

| Structure (SMILES) | EC50 [1] [nM] | Activity [2] | inhibition (INH) [3] | efflux ratio at 2 h, 100 µM [4] | Activity [5] | EC50 [6] [nM] | Activity [7] | Activity [8] |
| --- | --- | --- | --- | --- | --- | --- | --- | --- |
| COc1cc2c(cc1OC)CN(Cc1ccc(-c3ccc(OCCOc4nonc4OCc4ccccc4)cc3)cc1)CC2 | 290 | Not Active | Not Active | 4.9 | – | – | – | – |
| COc1cc2c(cc1OC)CN(Cc1ccc(-c3ccc(OCCOc4nonc4[S+]([O-])c4ccccc4)cc3)cc1)CC2 (configuration not stated) | 0.9 | Not Active | Not Active | 4.6 | Non-Toxic | > 100000 | Toxic | Toxic |
| COc1cc2c(cc1OC)CN(Cc1ccc(-c3ccc(OCCCOc4nonc4S(=O)(=O)c4ccccc4)cc3)cc1)CC2 | 380 | Not Active | Not Active | 2.5 | – | – | – | – |
| COc1cc2c(cc1OC)CN(Cc1ccc(-c3ccc(OCCOc4nonc4OC)cc3)cc1)CC2 | 0.6 | Active | Not Active | 3.2 | Non-Toxic | > 100000 | Toxic | Toxic |
| COc1cc2c(cc1OC)CN(Cc1ccc(-c3ccc(OCCCOc4nonc4-c4ccccc4)cc3)cc1)CC2 | 3300 | Not Active | Not Active | 20 | – | – | – | – |
| COc1cc2c(cc1OC)CN(Cc1ccc(-c3ccc(OCCCOc4nonc4C#N)cc3)cc1)CC2 | 1050 | Not Active | Not Active | 4.9 | – | – | – | – |
| COc1cc2c(cc1OC)CN(Cc1ccc(-c3ccc(OCCCOc4nonc4C)cc3)cc1)CC2 | 350 | Not Active | Not Active | 4 | – | – | – | – |
| COc1cc2c(cc1OC)CN(Cc1ccc(-c3ccc(OCCCCOc4nonc4OC)cc3)cc1)CC2 | 290 | Not Active | Not Active | 3 | – | – | – | – |
| COc1cc2c(cc1OC)CN(Cc1ccc(-c3ccc(OCCCOc4nonc4Sc4ccccc4)cc3)cc1)CC2 | 1170 | Not Active | Not Active | 4.7 | – | – | – | – |
| COc1cc2c(cc1OC)CN(Cc1ccc(-c3ccc(OCCCOc4nonc4Oc4ccccc4)cc3)cc1)CC2 | 1180 | Not Active | Not Active | 3.8 | – | – | – | – |
| COc1cc2c(cc1OC)CN(Cc1ccc(-c3ccc(OCCOc4nonc4C#N)cc3)cc1)CC2 | 1200 | Not Active | Not Active | 4.7 | – | – | – | – |
| COc1cc2c(cc1OC)CN(Cc1ccc(-c3ccc(OCCCOc4nonc4[S+]([O-])c4ccccc4)cc3)cc1)CC2 (configuration not stated) | 1.3 | Not Active | Not Active | 2.6 | Non-Toxic | > 100000 | Toxic | Toxic |
| COc1cc2c(cc1OC)CN(Cc1ccc(-c3ccc(OCCCOc4nonc4OCc4ccccc4)cc3)cc1)CC2 | 0.97 | Not Active | Not Active | 3 | Non-Toxic | > 100000 | Toxic | Toxic |
| COc1cc2c(cc1OC)CN(Cc1ccc(-c3ccc(OCCCOc4nonc4OC)cc3)cc1)CC2 | 54 | Not Active | Not Active | 3.2 | – | – | – | – |

Reference: ChEMBL document CHEMBL4425124, “Structure-Activity Relationship Studies on Tetrahydroisoquinoline Derivatives: [4'-(6,7-Dimethoxy-3,4-dihydro-1H-isoquinolin-2-ylmethyl)biphenyl-4-ol] (MC70) Conjugated through Flexible Alkyl Chains with Furazan Moieties Gives Rise to Potent and Selective Ligands of P-glycoprotein” (J Med Chem, 2016)
